≈ marks a conversion by molar mass, not a printed value. Calls of active or inactive are those of the source. The rule behind the calls is not given here.
Assays:
[1] = Plasma clearance in Wistar rat at 0.2 mg/kg, iv as bolus dose or 0.5 mg/kg, po via gavage measured over 6 hrs relative to hepatic blood flow; assay type: ADME, organism-based, Liver; conditions: in vivo
[2] = Volume of distribution at steady state in Beagle dog at 0.2 mg/kg, iv as bolus dose or 0.5 mg/kg, po via gavage measured over 48 hrs; assay type: ADME, organism-based, Canis lupus familiaris; conditions: in vivo, read-out: Vdss
[3] = Oral bioavailability in NMRI mouse at 0.5 mg/kg via gavage measured over 6 hrs measured over 6 hrs; assay type: ADME, organism-based; conditions: in vivo
[4] = Half life in Beagle dog at 0.2 mg/kg, iv as bolus dose or 0.5 mg/kg, po via gavage; assay type: ADME, organism-based, Canis lupus familiaris; conditions: in vivo
[5] = Intrinsic clearance in human liver microsomes at 1 uM preincubated for 5 mins followed by NADPH addition measured after 5 to 30 mins by LC-MS/MS analysis; assay type: ADME; conditions: read-out: CLH
[6] = Fraction unbound in Beagle dog plasma at 0.2 mg/kg, iv as bolus dose or 0.5 mg/kg, po via gavage measured over 48 hrs; assay type: ADME, organism-based, Canis lupus familiaris
[7] = Thermodynamic solubility of the compound in PBS at pH 7.4; assay type: physicochemical; conditions: read-out: Therm_solubility
[8] = Inhibition of CYP450 (unknown origin); assay type: ADME, Homo sapiens
[9] = Thermodynamic solubility of the compound in FeSSIF at pH 5; assay type: physicochemical; conditions: read-out: Therm_solubility
[10] = Volume of distribution at steady state in Wistar rat at 0.2 mg/kg, iv as bolus dose or 0.5 mg/kg, po via gavage measured over 6 hrs; assay type: ADME, organism-based; conditions: in vivo, read-out: Vdss
[11] = Plasma clearance in Wistar rat at 0.2 mg/kg, iv as bolus dose or 0.5 mg/kg, po via gavage measured over 6 hrs; assay type: ADME, organism-based
[12] = Fraction unbound in Wistar rat plasma at 0.2 mg/kg, iv as bolus dose or 0.5 mg/kg, po via gavage measured over 6 hrs; assay type: ADME, organism-based
[13] = Antitumor activity against human SW620 cells xenografted in NCr athymic mouse assessed as tumor growth inhibition at 100 mg/kg, po qd administered for 16 days relative to control; assay type: functional, SW-620
In short: (§1)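 Female NCr athymic mice bearing SW620 human colorectal carcinoma xenografts were dosed orally for 16 days. Growth inhibition was expressed as T/C ratio based on final tumor weights versus vehicle controls.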

[14] = Antitumor activity against human SW620 cells xenografted in NCr athymic mouse assessed as tumor growth inhibition at 50 mg/kg, po bid administered for 16 days relative to control; assay type: functional, SW-620; in short: as §1
[15] = biological target: T1, Cyclin-dependent kinase 8 (Homo sapiens, UniProt P49336); test: Inhibition of CDK8 in human COLO205 cells expressing APC mutant assessed as suppression of WNT pathway by luciferase reporter gene assay; assay type: cell-based; conditions: colo 205
Target sequence in this assay (P49336 whole entry, looked up, change not shown): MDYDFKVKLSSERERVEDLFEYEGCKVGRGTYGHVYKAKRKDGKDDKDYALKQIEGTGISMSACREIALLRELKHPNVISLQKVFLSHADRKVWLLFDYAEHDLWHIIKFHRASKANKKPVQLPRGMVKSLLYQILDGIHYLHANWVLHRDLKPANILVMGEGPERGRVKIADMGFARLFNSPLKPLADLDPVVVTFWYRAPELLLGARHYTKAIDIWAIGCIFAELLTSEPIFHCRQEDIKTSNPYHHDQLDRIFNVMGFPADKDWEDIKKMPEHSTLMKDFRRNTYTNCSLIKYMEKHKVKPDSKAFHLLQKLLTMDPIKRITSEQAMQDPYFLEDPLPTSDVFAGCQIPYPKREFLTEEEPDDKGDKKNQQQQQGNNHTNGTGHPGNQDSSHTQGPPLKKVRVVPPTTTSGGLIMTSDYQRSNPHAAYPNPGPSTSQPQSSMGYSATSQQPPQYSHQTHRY

Mus musculus [16] = test: Toxicity in NCr athymic mouse xenografted with human SW620 cells assessed as drug tolerance at 100 mg/kg, po qd administered for 16 days; assay type: organism-based, SW-620; conditions: in vivo, 384 h
In short: (§2)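 Female NCr athymic mice bearing SW620 colorectal xenografts received oral treatment for 16 days. Body weights were recorded and expressed as % of day 0 values.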

[17] = biological target: T1, Cyclin-dependent kinase 8; test: Inhibition of CDK8 in human SW620 cells assessed as decrease in STAT1 phosphorylation at Ser727; assay type: cell-based, SW-620
Target sequence in this assay (P49336 whole entry): as the sequence (P49336 whole entry, looked up, change not shown) above

[18] = Intrinsic clearance in mouse liver microsomes at 1 uM preincubated for 5 mins followed by NADPH addition measured after 5 to 30 mins by LC-MS/MS analysis; assay type: ADME; conditions: read-out: CLH
hERG (KCNH2) = hERG (KCNH2) (Homo sapiens, UniProt Q12809); test: Inhibition of human ERG at 10 uM relative to control
[19] = Plasma clearance in NMRI mouse at 0.2 mg/kg, iv as bolus dose or 0.5 mg/kg, po via gavage measured over 6 hrs; assay type: ADME, organism-based
[20] = biological target: T1, Cyclin-dependent kinase 8; test: Inhibition of CDK8 in human 7dF3 cells preincubated for 2 hrs followed by beta-oestradiol addition measured after 24 hrs by luciferase reporter gene assay; assay type: cell-based
Target sequence in this assay (P49336 whole entry): as the sequence (P49336 whole entry, looked up, change not shown) above

[21] = Oral bioavailability in Beagle dog at 0.5 mg/kg via gavage measured over 48 hrs; assay type: ADME, organism-based, Canis lupus familiaris; conditions: in vivo
[22] = Oral bioavailability in Wistar rat at 0.5 mg/kg via gavage measured over 6 hrs; assay type: ADME, organism-based; conditions: in vivo
[23] = Half life in Wistar rat at 0.2 mg/kg, iv as bolus dose or 0.5 mg/kg, po via gavage; assay type: ADME, organism-based; conditions: in vivo
[24] = Plasma clearance in NMRI mouse at 0.2 mg/kg, iv as bolus dose or 0.5 mg/kg, po via gavage measured over 6 hrs relative to hepatic blood flow; assay type: ADME, organism-based, Liver; conditions: in vivo
Mus musculus [25] = test: In vivo inhibition of CDK8-mediated STAT1 phosphorylation at Ser727 in human SW620 cells xenografted in NCr athymic mouse at 50 mg/kg, po bid administered for 16 days measured 2 to 24 hrs post last dose by immunoassay; assay type: functional, organism-based; conditions: SW-620
In short: (§3)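 SW620 xenografts in female NCr athymic mice were dosed orally for 16 days. Phospho-STAT1 Ser727 was measured by Luminex immunoassay, normalized to total STAT1 and expressed as % of vehicle controls at each time point (2 h to 24 h after dosing).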

Mus musculus [26] = test: Toxicity in NCr athymic mouse xenografted with human SW620 cells assessed as body weight loss at 50 mg/kg, po bid administered for 16 days; assay type: organism-based, SW-620; conditions: in vivo, 384 h; in short: as §2
[27] = Plasma clearance in Beagle dog at 0.2 mg/kg, iv as bolus dose or 0.5 mg/kg, po via gavage measured over 48 hrs relative to hepatic blood flow; assay type: ADME, organism-based, Canis lupus familiaris, Liver; conditions: in vivo
[28] = biological target: T1, Cyclin-dependent kinase 8; test: Inhibition of CDK8 in human PA1 cells assessed as suppression of WNT3a ligand-induced WNT pathway by luciferase reporter gene assay; assay type: cell-based, PA-1
Target sequence in this assay (P49336 whole entry): as the sequence (P49336 whole entry, looked up, change not shown) above

Mus musculus [29] = test: Toxicity in NCr athymic mouse xenografted with human SW620 cells assessed as effect on body weight at 100 mg/kg, po qd administered for 16 days; assay type: organism-based, SW-620; conditions: in vivo, 384 h; in short: as §2
[30] = Half life in NMRI mouse at 0.2 mg/kg, iv as bolus dose or 0.5 mg/kg, po via gavage; assay type: ADME, organism-based; conditions: in vivo
Mus musculus [31] = test: Toxicity in NCr athymic mouse xenografted with human SW620 cells assessed as drug tolerance at 50 mg/kg, po bid administered for 16 days; assay type: organism-based, SW-620; conditions: in vivo, 384 h; in short: as §2
[32] = Fraction unbound in NMRI mouse plasma at 0.2 mg/kg, iv as bolus dose or 0.5 mg/kg, po via gavage measured over 6 hrs; assay type: ADME, organism-based
[33] = Thermodynamic solubility of the compound in FaSSIF at pH 6.5; assay type: physicochemical; conditions: read-out: Therm_solubility
[34] = Kinetic solubility of the compound; assay type: physicochemical; conditions: read-out: Kinetic_solubility
[35] = biological target: Glycogen synthase kinase-3 alpha (Homo sapiens) (UniProt P49840); test: Inhibition of GSK-3alpha (unknown origin) at 1 uM relative to control
[36] = Apparent permeability from apical to basolateral side in human Caco2 cells at 1 uM after 2 hrs by Transwell assay; assay type: ADME, cell-based; conditions: Caco-2
[37] = Plasma clearance in Beagle dog at 0.2 mg/kg, iv as bolus dose or 0.5 mg/kg, po via gavage measured over 48 hrs; assay type: ADME, organism-based, Canis lupus familiaris
[38] = biological target: Sodium-dependent dopamine transporter (Homo sapiens, UniProt Q01959); test: Displacement of [3H]BTCP from human recombinant dopamine transporter expressed in CHO cells after 120 mins by scintillation counting method; assay type: cell-based
[39] = biological target: T1, Cyclin-dependent kinase 8; test: Inhibition of CDK8 in human LS174T cells expressing beta-catenin mutant assessed as suppression of WNT pathway by luciferase reporter gene assay; assay type: cell-based
Target sequence in this assay (P49336 whole entry, looked up, change not shown): as above

[40] = Intrinsic clearance in rat liver microsomes at 1 uM preincubated for 5 mins followed by NADPH addition measured after 5 to 30 mins by LC-MS/MS analysis; assay type: ADME; conditions: read-out: CLH
Mus musculus [41] = test: In vivo inhibition of CDK8-mediated STAT1 phosphorylation at Ser727 in human SW620 cells xenografted in NCr athymic mouse at 100 mg/kg, po qd administered for 16 days measured 2 to 24 hrs post last dose by immunoassay; assay type: functional, organism-based; conditions: SW-620; in short: as §3
CDK8/Cyclin C = CDK8/Cyclin C (Homo sapiens, UniProt P49336); test: Inhibition of Alexa647 tracer binding to full length recombinant human His-tagged CDK8/cyclin C expressed in Baculovirus expression system preincubated for 20 mins followed by tracer addition and incubated in dark for 60 mins by FRET-based Lanthascreen assay
[42] = Efflux ratio of permeability in human Caco2 cells at 1 uM after 2 hrs by Transwell assay; assay type: ADME, cell-based; conditions: Caco-2
[43] = Volume of distribution at steady state in NMRI mouse at 0.2 mg/kg, iv as bolus dose or 0.5 mg/kg, po via gavage measured over 6 hrs; assay type: ADME, organism-based; conditions: in vivo, read-out: Vdss

Chain of Glycogen synthase kinase-3 alpha (Homo sapiens) (P49840 2-483 limits assumed): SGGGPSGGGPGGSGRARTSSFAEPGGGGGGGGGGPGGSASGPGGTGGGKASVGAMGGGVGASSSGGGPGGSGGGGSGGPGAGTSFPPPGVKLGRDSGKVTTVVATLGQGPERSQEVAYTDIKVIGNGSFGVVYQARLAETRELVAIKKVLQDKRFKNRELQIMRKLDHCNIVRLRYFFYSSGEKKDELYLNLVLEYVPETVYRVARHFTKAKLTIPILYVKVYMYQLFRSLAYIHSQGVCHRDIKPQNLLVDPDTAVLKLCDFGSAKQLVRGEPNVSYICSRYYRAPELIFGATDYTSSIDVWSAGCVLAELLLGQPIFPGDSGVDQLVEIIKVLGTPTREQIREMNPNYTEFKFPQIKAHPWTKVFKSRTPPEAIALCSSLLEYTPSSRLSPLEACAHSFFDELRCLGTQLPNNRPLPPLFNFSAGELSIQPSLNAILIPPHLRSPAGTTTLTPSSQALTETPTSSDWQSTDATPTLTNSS
Chain of CDK8/Cyclin C (P49336 whole entry): as the sequence (P49336 whole entry, looked up, change not shown) above
Chain of CDK8/Cyclin C (P24863 whole entry, further chain): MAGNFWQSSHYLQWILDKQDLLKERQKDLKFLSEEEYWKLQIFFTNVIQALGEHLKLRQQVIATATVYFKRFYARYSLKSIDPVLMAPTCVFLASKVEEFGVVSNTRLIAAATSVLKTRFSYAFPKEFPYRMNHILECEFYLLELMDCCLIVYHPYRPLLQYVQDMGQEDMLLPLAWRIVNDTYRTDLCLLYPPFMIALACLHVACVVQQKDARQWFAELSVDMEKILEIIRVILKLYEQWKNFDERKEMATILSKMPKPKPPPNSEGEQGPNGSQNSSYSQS
Chain of Sodium-dependent dopamine transporter (Q01959 whole entry): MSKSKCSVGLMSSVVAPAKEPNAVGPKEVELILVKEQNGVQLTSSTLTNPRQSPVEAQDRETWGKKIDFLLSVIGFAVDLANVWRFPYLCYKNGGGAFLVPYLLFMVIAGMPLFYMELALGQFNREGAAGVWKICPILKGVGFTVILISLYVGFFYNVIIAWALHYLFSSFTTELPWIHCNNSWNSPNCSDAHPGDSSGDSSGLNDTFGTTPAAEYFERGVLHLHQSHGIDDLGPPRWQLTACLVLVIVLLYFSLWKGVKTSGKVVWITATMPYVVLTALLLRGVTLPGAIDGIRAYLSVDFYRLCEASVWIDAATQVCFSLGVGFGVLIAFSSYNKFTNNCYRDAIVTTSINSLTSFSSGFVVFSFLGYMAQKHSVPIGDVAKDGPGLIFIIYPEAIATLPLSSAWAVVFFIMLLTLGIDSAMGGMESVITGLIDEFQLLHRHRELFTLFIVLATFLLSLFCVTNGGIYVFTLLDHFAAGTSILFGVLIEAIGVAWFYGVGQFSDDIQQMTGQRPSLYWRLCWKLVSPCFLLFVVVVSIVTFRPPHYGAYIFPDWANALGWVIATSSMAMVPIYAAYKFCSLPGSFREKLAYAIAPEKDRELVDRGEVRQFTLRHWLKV
Chain of hERG (KCNH2) (Q12809 whole entry): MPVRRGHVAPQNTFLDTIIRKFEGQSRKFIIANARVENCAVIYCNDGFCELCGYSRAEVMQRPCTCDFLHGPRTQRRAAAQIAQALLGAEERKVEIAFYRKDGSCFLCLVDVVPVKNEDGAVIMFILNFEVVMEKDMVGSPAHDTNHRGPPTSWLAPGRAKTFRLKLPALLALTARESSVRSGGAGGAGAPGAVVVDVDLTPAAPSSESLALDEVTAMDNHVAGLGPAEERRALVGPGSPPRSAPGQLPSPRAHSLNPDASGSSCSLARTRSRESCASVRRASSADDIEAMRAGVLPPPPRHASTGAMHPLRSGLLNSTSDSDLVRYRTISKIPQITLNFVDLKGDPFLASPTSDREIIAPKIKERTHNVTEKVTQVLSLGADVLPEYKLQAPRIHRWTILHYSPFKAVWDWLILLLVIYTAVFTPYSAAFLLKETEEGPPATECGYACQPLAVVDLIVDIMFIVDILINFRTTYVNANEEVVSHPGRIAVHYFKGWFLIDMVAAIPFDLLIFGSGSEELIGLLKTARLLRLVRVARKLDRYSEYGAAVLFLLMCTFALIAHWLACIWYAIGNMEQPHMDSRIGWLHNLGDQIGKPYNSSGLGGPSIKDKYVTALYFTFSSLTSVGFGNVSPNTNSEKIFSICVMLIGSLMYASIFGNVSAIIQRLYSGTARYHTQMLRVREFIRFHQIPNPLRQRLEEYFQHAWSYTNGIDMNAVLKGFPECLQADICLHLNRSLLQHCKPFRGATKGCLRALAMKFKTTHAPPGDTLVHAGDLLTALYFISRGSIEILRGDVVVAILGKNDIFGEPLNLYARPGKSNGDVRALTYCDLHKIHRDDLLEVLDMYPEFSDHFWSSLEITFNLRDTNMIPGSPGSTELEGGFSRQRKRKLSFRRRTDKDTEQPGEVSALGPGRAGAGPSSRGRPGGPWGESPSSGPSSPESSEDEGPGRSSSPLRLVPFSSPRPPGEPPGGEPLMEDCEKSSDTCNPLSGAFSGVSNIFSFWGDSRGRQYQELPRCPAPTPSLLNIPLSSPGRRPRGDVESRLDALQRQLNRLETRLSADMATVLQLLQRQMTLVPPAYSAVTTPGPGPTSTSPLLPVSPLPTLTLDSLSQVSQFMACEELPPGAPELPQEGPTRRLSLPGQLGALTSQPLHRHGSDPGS

CL [1]: 34.6% | Vd [2]: 1.47 L/kg | bioavailability [3]: 25% | half-life [4]: 49.8 min | microsomal CLint at 1 µM [5]: 45 µL/min/mg | fraction unbound at 48 h [6]: 0.5 | solubility thermodynamic [7]: 399 µg/mL (≈ 1170 µM) | IC50 [8]: > 20000 nM | solubility thermodynamic [9]: 836 µg/mL (≈ 2450 µM) | Vd [10]: 1.62 L/kg | clearance [11]: 25 mL/min/kg | fraction unbound at 6 h [12]: 0.19 | IC50 [15]: 9 nM | IC50 [17]: 8 nM | microsomal CLint at 1 µM [18]: < 10 µL/min/mg | clearance [19]: 22.8 mL/min/kg | IC50 [20]: 6.5 nM | bioavailability [21]: 39% | bioavailability [22]: 66% | half-life [23]: 51.6 min | CL [24]: 22.5% | CL [27]: 53.8% | IC50 [28]: 52 nM | half-life [30]: 27 min | fraction unbound at 6 h [32]: 0.13 | solubility thermodynamic [33]: 628 µg/mL (≈ 1840 µM) | solubility kinetic [34]: > 200 µM | inhibition [35]: > 50% | Papp A→B at 2 h, 1 µM [36]: 44 ×10⁻⁶ cm/s | clearance [37]: 22.5 mL/min/kg | IC50 [38]: 8500 nM | IC50 [39]: 32 nM | microsomal CLint at 1 µM [40]: < 10 µL/min/mg | IC50 (CDK8/Cyclin C): 2.6 nM | efflux ratio at 2 h, 1 µM [42]: 1.5 | Vd [43]: 0.59 L/kg
Compound: Cc1n[nH]c2ncc(C(=O)N3CCC[C@H]3c3ccc(Cl)cc3)cc12
T/C [13]: 57% | T/C [14]: 49% | Activity (Mus musculus [16]): Non-Toxic | inhibition at 10 µM (hERG (KCNH2)): 18% | inhibition (Mus musculus [25]): Active | Activity (Mus musculus [26]): Non-Toxic | Activity (Mus musculus [29]): Non-Toxic | Activity (Mus musculus [31]): Non-Toxic | inhibition (Mus musculus [41]): Active
